This note sets out measurements from BindingDB's records for doi:10.1021/jm000269t (Amgen, 2000).

This experiment addresses T1, Neuropeptide Y receptor type 5 (Homo sapiens, UniProt Q15761).
T1 sequence (Q15761 whole entry): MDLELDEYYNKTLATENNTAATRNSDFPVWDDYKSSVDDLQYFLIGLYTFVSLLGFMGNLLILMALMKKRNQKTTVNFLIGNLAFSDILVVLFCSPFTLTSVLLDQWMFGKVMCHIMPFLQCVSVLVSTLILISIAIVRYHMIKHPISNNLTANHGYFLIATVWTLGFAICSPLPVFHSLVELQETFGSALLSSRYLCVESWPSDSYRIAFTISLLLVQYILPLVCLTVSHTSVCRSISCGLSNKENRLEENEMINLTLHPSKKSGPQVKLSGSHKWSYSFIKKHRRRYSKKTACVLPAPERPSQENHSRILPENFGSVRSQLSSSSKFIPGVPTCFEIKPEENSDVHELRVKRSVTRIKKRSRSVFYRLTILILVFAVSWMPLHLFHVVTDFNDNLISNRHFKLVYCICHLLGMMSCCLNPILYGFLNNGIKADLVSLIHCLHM
The experiment is described as follows: Affinity for human neuropeptide Y receptor Y5, binding was evaluated in an in vitro radioligand [125I]PYY binding assay. Put shortly: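 HEK 293 cells expressing human Y5 receptor, harvested in PBS and homogenized in sucrose buffer; membranes washed by repeated 48000g spins and resuspended in MEM/Earle's assay buffer (25 mM HEPES, 0.1% BSA, STI, Pefabloc, pH 7.4). Membranes (200 µg tissue) incubated with compounds and 0.15 nM [125I]PYY, 2 h at 30 °C. Nonspecific binding defined with 1 µM PYY. Filtration read-out; IC50 by nonlinear regression, averaging at least two 6-point curves.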

Usually IC50 stands for the point on the concentration scale where inhibition reaches its midpoint. A low value points to greater potency in that assay. `Cc1ccc(-c2cc3nc(C)nc(N4CCCCC4)c3[nH]2)cc1` [2-Methyl-4-piperidin-1-yl-6-p-tolyl-5H-pyrrolo[3,2-d]pyrimidine]: the half-inhibitory concentration (IC50) was found to be 0.5 nM.

Regarding `Cc1nc(N2CCCCC2)c2[nH]c(-c3ccc(C)o3)cc2n1` [2-Methyl-6-(5-methyl-furan-2-yl)-4-piperidin-1-yl-5H-pyrrolo[3,2-d]pyrimidine], the half-maximal inhibitory concentration (IC50) came out at 0.5 nM.
